Screening data as filed in PubChem.
Sampled rows, rich in hits. Any-hit rate of the full collection: about 2.9%.
TRPC6 inh = blocks the mouse TRPC6 cation channel. actives 1.1% (n = 310,000). Q61143. AID 2553. HEK293-TRPC6, membrane potential dye, ACh-evoked depolarization; hits give low values. B-score at 10 µM;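 active = B-score under library mean minus 3 SD, initial fluorescence not abnormally high, positive integrated signal ratio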;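 note: B-score derived from integrated fluorescence ratio over the kinetic read; more negative B-score means stronger inhibition of depolarization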
TRPC6 activator = activators of mouse TRPC6 channel; Q61143; HEK293-TRPC6 membrane potential dye fluorescence; hits give high values; B-score at 10 µM; actives 0.13% (n = 310,000); AID 2550;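 active = B-score of the integrated fluorescence ratio above library mean plus 3 SD, and starting fluorescence ratio within library mean plus 5 SD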;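 note: higher score means more depolarization so channel activation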
TRPC4 act = activators of mouse TRPC4 channel. Q9QUQ5. actives 0.49% (n = 310,000). B-score at 10 µM. HEK293 TRPC4beta/mu-opioid, Fluo4 calcium fluorescence; hits give high values;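 active = B-score above 5 SD of library B-scores, and initial fluorescence ratio not above library mean plus 5 SD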;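 note: positive B-score marks a calcium rise read as TRPC4 activation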
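System – HEK293 cells stably co-expressing mouse TRPC4beta and mu-opioid receptor · Signal – Fluo4 calcium-sensitive dye fluorescence, kinetic, 1 Hz baseline · Benchmarks – buffer (low) and maximal DAMGO (high) · Read-out – B score of integrated fluorescence ratio per well · Incubation – dye loading 45 min room temperature, 110 s kinetic read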
TRPC4 inh = TRPC4 (mouse) channel inhibition. Q9QUQ5. HEK293 TRPC4beta/mu-opioid, DAMGO-evoked Fluo4 calcium flux; hits give low values. B-score at 10 µM. actives 0.39% (n = 300,000);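 active = B-score over 3 SD under the library average, no early fluorescence shift, positive overall ratio signal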
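Material: HEK293 cells with stable TRPC4beta plus mu-opioid receptor expression / Probe or stimulus: DAMGO in two steps, submaximal then maximal / Compound: single concentration per test compound / Technique: kinetic Fluo4 fluorescence imaging of calcium influx / Read-out: per-well B score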
Kir21 inh = blocks the mouse Kir2.1 inward-rectifier potassium channel; AID 1672; actives 0.85% (n = 310,000); HEK293-Kir2.1, FluxOR thallium flux fluorescence; hits give low values; P35561; B-score at 10 µM;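 active = fluorescence ratio B-score at or below minus 3 SD of library scores, with starting-brightness B-score within 2 SD, cut at about -4.2 in these data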;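 note: channel flux triggered by added potassium and thallium sulfate stimulus; B-score of peak minus minimum fluorescence over baseline after thallium stimulus; more negative B-score means stronger Kir2.1 block with less thallium influx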
TRPC4 PAM = allosterically enhances the mouse TRPC4 cation channel | B-score at 10 µM | actives 0.42% (n = 310,000) | HEK293 TRPC4beta/mu-opioid, DAMGO EC20, Fluo-4 Ca2+ flux; hits give high values;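 active = B-score of calcium response area above 5 SD of library B-scores, with initial fluorescence ratio within 5 SD of library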;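 note: B-score of integrated fluorescence ratio over time as area under calcium response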
TRPC4 spec 2 = second check of whether TRPC6 inhibitors also affect mouse TRPC4. inhibition, % at 10 µM. HEK293 TRPC4/MOR, membrane potential dye fluorescence; channel activated by saturating DAMGO dose. shares compounds with TRPC6 inh. AID 2776. actives 42% (n = 920);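 active = compounds whose fluorescence signal differed from control wells by over 3 SD, either direction, in both duplicate plates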
TRPC4 spec = tests whether TRPC6 inhibitors also affect mouse TRPC4. shares compounds with TRPC6 inh. HEK293 TRPC4/mu-opioid, membrane potential fluorescence. activity change, negative = inhibition, % at 10 µM. actives 61% (n = 920);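 active = rise or fall in signal beyond 3 SD of buffer-only wells in both replicate plates, either sign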;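 note: integrated kinetic ratio of fluorescence range over baseline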
HEK293 MPD ctr 2-1 = second counter-screen for TRPC6 inhibitors: parental HEK293 cells; signal change vs control, % at 10 µM; actives 31% (n = 920); shares compounds with TRPC6 inh; parental HEK293 membrane potential dye fluorescence; maximal acetylcholine challenge after compound addition;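 active = membrane potential signal moving either way by over 3 SD of the maximum-effect control, in both duplicate plates, meaning non-specific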
HEK293 MPD ctr-1 = counter-screen for TRPC6 inhibitors: effect in parental HEK293 cells | shares compounds with TRPC6 inh | parental HEK293 membrane potential dye fluorescence | membrane potential signal change, % at 10 µM | actives 60% (n = 920);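 active = membrane potential signal shifting up or down by more than 3 SD of buffer-only wells, on both duplicate plates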
HEK293 MPD ctr-2 = counter-screen for TRPC6 modulators: effect in parental HEK293 cells; membrane potential dye fluorescence; shares compounds with TRPC6 inh; membrane potential signal change, % at 10 µM; actives 51% (n = 2,400);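 active = membrane potential signal moves up or down beyond 5 SD from buffer-only wells, on both duplicate plates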
HEK293 MPD ctr 2-2 = second check of TRPC6 modulator effects in parental HEK293 cells; actives 14% (n = 2,400); inhibition, % at 10 µM; AID 488926; membrane potential dye fluorescence; after compound, maximal acetylcholine stimulation; shares compounds with TRPC6 inh;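 active = membrane potential signal drops by more than 5 SD from the mean control signal, in both duplicate plates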;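 note: plate controls were acetylcholine ECmax control wells for no effect and buffer only wells for full effect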
TRPC4 ctr mod = selectivity of TRPC6 modulators against mouse TRPC4. actives 69% (n = 2,400). HEK293 TRPC4/mu-opioid, membrane potential fluorescence. shares compounds with TRPC6 inh. percent change from control (negative = decrease, positive = increase), % at 10 µM;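 active = membrane potential signal moved up or down beyond 5 SD of buffer control wells, in both duplicate plates, actives on both sides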;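 note: plate controls were assay buffer wells for no effect and DAMGO maximal-effect wells for full effect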
TRPC4/MOR inh 2 = mouse TRPC4 off-target activity of TRPC6 modulators, second screen; AID 488928; shares compounds with TRPC6 inh; inhibition, % at 10 µM; actives 55% (n = 2,400); HEK293 TRPC4/mu-opioid, membrane potential dye fluorescence; stimulated with maximal-effect DAMGO;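 active = drop in membrane potential signal beyond 5 SD of the control wells in both duplicate plates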;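 note: TRPC4 counter screen for TRPC6 hits run under conditions tuned for TRPC6 not TRPC4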
TRPC6 block conf = confirmation of mouse TRPC6 inhibitors; shares compounds with TRPC6 inh; AID 488960; HEK293-TRPC6, membrane potential dye, ACh-evoked depolarization; inhibition, % at 10 µM; actives 43% (n = 3,300);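 active = fluorescence ratio falls more than 5 SD below the full-stimulation control mean, in both duplicate runs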;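 note: integrated fluorescence ratio of peak minus minimum over baseline after agonist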
TRPC6 act confirm = confirmation of mouse TRPC6 activators; shares compounds with TRPC6 inh; HEK293-TRPC6 membrane potential dye fluorescence, FDSS; activation, % at 10 µM; actives 11% (n = 2,800); AID 488961;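 active = ratio signal rise beyond 5 SD above unstimulated control wells' mean, seen in both duplicate runs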;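 note: plate controls were buffer EC0 wells for no effect and acetylcholine ECmax response for full effect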
The depositor's hits bear a star; i = inactive; / = no result shown.

SMILES | TRPC6 inh | TRPC6 activator | TRPC4 act | TRPC4 inh | Kir21 inh | TRPC4 PAM | HEK293 MPD ctr-2 | HEK293 MPD ctr 2-2 | TRPC4 ctr mod | TRPC4/MOR inh 2 | TRPC6 block conf | TRPC6 act confirm | others
Fc1ccccc1-c1nc(NCCCN2CCOCC2)c2ccccc2n1 | -5.09* | i | i | i | 0.43 | i | -271.5%* | i | -47.0%* | 55.0%* | 51.5%* | i
COC(=O)c1cc(C)nc2c1C(=O)C(=O)C=C2N1CCOCC1 | i | i | i | i | 0.94 | i | / | / | / | / | / | /
Cc1cccc(C)c1N1CCN(c2n[nH]c(N)n2)CC1 | i | i | i | i | -0.08 | i | / | / | / | / | / | /
Cc1sc2c(c1C)c(=O)nc1n2Cc2ccccc2-1 | i | i | i | i | 0.41 | i | / | / | / | / | / | /
COc1ccc(S(=O)(=O)N2CCCCC2)cc1NC(=S)Nc1ccccc1 | i | i | i | i | 1.78 | i | / | / | / | / | / | /
O=C(CCOc1ccccc1)OCC(=O)c1cc2ccccc2o1 | -9.29* | i | i | i | 0.43 | i | / | / | / | / | i | i | TRPC4 spec 2=i;TRPC4 spec=i;HEK293 MPD ctr 2-1=i;HEK293 MPD ctr-1=i
Cc1ccc(C(=O)N2CCN(S(=O)(=O)c3ccc(C(C)C)cc3)CC2)s1 | -12.5* | 14.7* | i | i | -1.7 | i | i | i | i | i | i | i
